{
  "source": "paper PMC9272679",
  "about": "(Computers in Biology and Medicine, 2022)",
  "key": {"NCI–H522": {"test_system": "NCI–H522", "test": "In vitro antiproliferative assay", "assay_type": "cell-based, human", "conditions": "for mean optical densities: 48 h, SRB, 515 nm", "outline": "(§1)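 NCI-sourced cells grown in DMEM with 10% FBS, penicillin 25 U/mL and streptomycin 25 U/mL (37 °C, 5% CO2, 95% humidity). 5000–40,000 viable cells/well attached 24 h, then fresh medium with test compound at 0, 0.1, 1.0, 10 or 100 μM for 48 h. TCA-fixed (10%, 1 h RT), 0.4% SRB stain 60 min, acetic acid wash, Tris-solubilised dye read at 515 nm. GI50 and TGI calculated; triplicates, mean ± SD.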"}, "NCI–H226": {"test_system": "NCI–H226", "test": "In vitro antiproliferative assay", "assay_type": "cell-based, human", "conditions": "for mean optical densities: 48 h, SRB, 515 nm", "outline": "as §1"}, "HOP-62": {"test_system": "HOP-62", "test": "In vitro antiproliferative assay", "assay_type": "cell-based, human", "conditions": "for mean optical densities: 48 h, SRB, 515 nm", "outline": "as §1"}, "A549/ATCC": {"test_system": "A549/ATCC", "test": "In vitro antiproliferative assay", "assay_type": "cell-based, human", "conditions": "for mean optical densities: A549/ATCC, 48 h, SRB, 515 nm", "outline": "as §1"}, "A549": {"test_system": "A549", "test": "In vitro antiproliferative assay", "assay_type": "cell-based, human", "conditions": "for mean optical densities: 48 h, SRB, 515 nm", "outline": "as §1"}, "K-562": {"test_system": "K-562", "test": "In vitro antiproliferative assay", "assay_type": "cell-based, human", "conditions": "for mean optical densities: 48 h, SRB, 515 nm", "outline": "as §1"}, "[1]": {"test": "In vivo pharmacokinetics in rats", "parameters": "species or system Male albino Wistar rats", "conditions": "male, Wistar, rat, plasma, po, 5 mg/kg", "outline": "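Rats were given test compound at 5 mg/kg BW orally. Blood was drawn hourly over 24 h (24 samples) into Na2EDTA tubes, and plasma was quantified by UPLC. Cmax, Tmax and AUC0-t were taken from the plasma concentration-time curve. K came from the terminal log-linear slope, and AUC0→∞ was calculated as AUC0-t + Clast/K.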"}, "NCI–H322 M": {"test_system": "NCI–H322 M", "test": "In vitro antiproliferative assay", "assay_type": "cell-based, human", "conditions": "48 h; for mean optical densities: NCI–H322 M, SRB, 515 nm", "outline": "as §1"}, "[2]": {"test_system": "five cell lines originating from human lungs", "test": "In vitro antiproliferative assay", "assay_type": "cell-based", "conditions": "read-out: IC50 range", "outline": "as §1"}, "MCF7": {"test_system": "MCF7", "test": "In vitro antiproliferative assay", "assay_type": "cell-based, human", "conditions": "for mean optical densities: 48 h, SRB, 515 nm", "outline": "as §1"}},
  "note": "Marks after values point to notes of the source that are not given here.",
  "data": [
    {"smiles": "CCNc1nc2ccccc2c2c(=O)c3cc(Cl)ccc3sc12", "note": "[RXn-02, 10-chloro-6-(ethylamino)-12H-thiochromeno[2,3-c] quinolin-12-one]", "values": [
      {"measurement": "IC50", "setting": "NCI–H522; Homo sapiens, NCI-H522, 48 h", "value": 24.8, "unit": "µM"},
      {"measurement": "mean optical densities", "setting": "NCI–H522; NCI–H522, RXn-02 0.1 μM", "value": 2.405},
      {"measurement": "mean optical densities", "setting": "NCI–H522; NCI–H522, RXn-02 1.0 μM", "value": 2.362},
      {"measurement": "mean optical densities", "setting": "NCI–H522; NCI–H522, RXn-02 10 μM", "value": "2.110*"},
      {"measurement": "mean optical densities", "setting": "NCI–H522; NCI–H522, RXn-02 100 μM", "value": "1.395**"},
      {"measurement": "IC50", "setting": "NCI–H226; Homo sapiens, NCI-H226, 48 h", "value": 33.2, "unit": "µM"},
      {"measurement": "mean optical densities", "setting": "NCI–H226; NCI–H226, RXn-02 0.1 μM", "value": 2.389},
      {"measurement": "mean optical densities", "setting": "NCI–H226; NCI–H226, RXn-02 1.0 μM", "value": 2.367},
      {"measurement": "mean optical densities", "setting": "NCI–H226; NCI–H226, RXn-02 10 μM", "value": "2.142*"},
      {"measurement": "mean optical densities", "setting": "NCI–H226; NCI–H226, RXn-02 100 μM", "value": "1.704**"},
      {"measurement": "mean optical densities", "setting": "HOP-62; HOP-62, RXn-02 0.1 μM", "value": 1.859},
      {"measurement": "mean optical densities", "setting": "HOP-62; HOP-62, RXn-02 1.0 μM", "value": 1.761},
      {"measurement": "mean optical densities", "setting": "HOP-62; HOP-62, RXn-02 10 μM", "value": "1.463*"},
      {"measurement": "mean optical densities", "setting": "HOP-62; HOP-62, RXn-02 100 μM", "value": "0.319***"},
      {"measurement": "IC50", "setting": "HOP-62; Homo sapiens, HOP-62, 48 h", "value": 13.3, "unit": "µM"},
      {"measurement": "mean optical densities", "setting": "A549/ATCC; RXn-02 0.1 μM", "value": 1.997},
      {"measurement": "mean optical densities", "setting": "A549/ATCC; RXn-02 1.0 μM", "value": 1.883},
      {"measurement": "mean optical densities", "setting": "A549/ATCC; RXn-02 10 μM", "value": "1.602**"},
      {"measurement": "mean optical densities", "setting": "A549/ATCC; RXn-02 100 μM", "value": "1.129**"},
      {"measurement": "IC50", "setting": "A549/ATCC; Homo sapiens, A549, 48 h", "value": 48.1, "unit": "µM"},
      {"measurement": "mean optical densities", "setting": "A549; A549, RXn-02 0.1 μM", "value": 1.997},
      {"measurement": "mean optical densities", "setting": "A549; A549, RXn-02 1.0 μM", "value": 1.883},
      {"measurement": "mean optical densities", "setting": "A549; A549, RXn-02 10 μM", "value": "1.602**"},
      {"measurement": "mean optical densities", "setting": "A549; A549, RXn-02 100 μM", "value": "1.129**"},
      {"measurement": "IC50", "setting": "A549; Homo sapiens, A549, 48 h", "value": 48.1, "unit": "µM"},
      {"measurement": "IC50", "setting": "K-562; Homo sapiens, K562, 48 h", "value": 100, "unit": "µM"},
      {"measurement": "mean optical densities", "setting": "K-562; K-562, RXn-02 0.1 μM", "value": 1.771},
      {"measurement": "mean optical densities", "setting": "K-562; K-562, RXn-02 1.0 μM", "value": 1.668},
      {"measurement": "mean optical densities", "setting": "K-562; K-562, RXn-02 10 μM", "value": 1.242},
      {"measurement": "mean optical densities", "setting": "K-562; K-562, RXn-02 100 μM", "value": "1.056*"},
      {"measurement": "AUC(0-t)", "setting": "[1]", "value": 18900, "unit": "ng·h/mL"},
      {"measurement": "Cmax", "setting": "[1]", "value": 1760, "unit": "ng/mL"},
      {"measurement": "IC50", "setting": "NCI–H322 M; Homo sapiens, NCI-H322M", "value": 69.5, "unit": "µM"},
      {"measurement": "mean optical densities", "setting": "NCI–H322 M; RXn-02 0.1 μM", "value": 1.491},
      {"measurement": "mean optical densities", "setting": "NCI–H322 M; RXn-02 1.0 μM", "value": 1.386},
      {"measurement": "mean optical densities", "setting": "NCI–H322 M; RXn-02 10 μM", "value": "1.209*"},
      {"measurement": "mean optical densities", "setting": "NCI–H322 M; RXn-02 100 μM", "value": "1.020*"},
      {"measurement": "IC50", "setting": "[2]", "value": "33.2 to 69.5", "unit": "µM"},
      {"measurement": "IC50", "setting": "MCF7; Homo sapiens, MCF7, 48 h", "value": 0.047, "unit": "µM"},
      {"measurement": "mean optical densities", "setting": "MCF7; MCF7, RXn-02 0.1 μM", "value": 1.083},
      {"measurement": "mean optical densities", "setting": "MCF7; MCF7, RXn-02 1.0 μM", "value": 0.873},
      {"measurement": "mean optical densities", "setting": "MCF7; MCF7, RXn-02 10 μM", "value": "0.735***"},
      {"measurement": "mean optical densities", "setting": "MCF7; MCF7, RXn-02 100 μM", "value": "0.699***"}
    ]}
  ]
}
